The record followed here is ChEMBL document CHEMBL4725282, “Discovery of a Conformationally Constrained Oxazolidinone with Improved Safety and Efficacy Profiles for the Treatment of Multidrug-Resistant Tuberculosis” (J Med Chem, 2020).

Data set [1] can be described thus: Genotoxicity in CHO-WBL cells assessed as chromosome aberration at 90 to 397.1 ug/ml measured after 20 hrs in absence of S9 fraction by Giemsa staining based. The note with it: chinese hamster, dose 90-397.1 µg/ml. It counts as toxicity, cell-based, Cricetulus griseus. In short, it runs like this: (§1)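 CHO-WBL cells in McCoy's 5A with 10% FBS, seeded 20-24 h before treatment. Compound in DMSO, with or without serum-free S-9 mix. Treatment either 3 h, then HBSS wash and 17 h further culture, or 20 h; harvest at 20 h from treatment start. Colcemid 0.1 μg/mL for the final 2 h, hypotonic KCl, methanol:acetic acid fixation, Giemsa stain. 300 metaphases per concentration (150 per duplicate flask) scored.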

Data set [2] can be described thus: Genotoxicity in CHO-WBL cells assessed as chromosome aberration at 90 to 397.1 ug/ml incubated for 3 hrs followed by compound washout and measured after 17 hrs in presence of S9 fraction by Giemsa staining based. It counts as toxicity, subcellular, Cricetulus griseus. The note with it: chinese hamster, s9, 3 h, dose 90-397.1 µg/ml. An outline of the steps:
as §1

The nature of data set [3]: Toxicity in female Sprague-Dawley rat assessed as body weight loss at 50 to 450 mg/kg/day, po administered for 4 weeks measured at 1 week interval. It counts as organism-based. The settings on record: in vivo, 672 h, dose 50-450 mg/kg/day. In short, it runs like this:
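SD rats, 6-7 weeks, 12 male and 12 female per group. Oral dosing once daily at 50, 150 or 450 mg/kg/day or vehicle for 4 weeks, then 2-week recovery. 8 per sex dissected after last dose, remaining 4 per sex after 14-day recovery. Body weight, urine, food intake and clinical signs monitored.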

Data set [4] can be described thus: Toxicity in female Sprague-Dawley rat assessed as effect on food consumption at 50 to 450 mg/kg/day, po administered for 4 weeks followed by 2 week recovery period measured at 1 week interval. In kind it is organism-based. The note with it: in vivo, 672 h, dose 50-450 mg/kg/day. In short, it runs like this: (§2)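 SD rats, 6-7 weeks old (96 in total), split into vehicle, 50, 150 and 450 mg/kg/day groups of 12 females and 12 males each, given oral doses once daily for 4 weeks, then 2 weeks of recovery. Mortality, body weight, food intake, eyes, urine and neuropsychic signs were observed. Organ and bone marrow histopathology was done on 8 rats per sex per group after the last dose and on the remaining 4 per sex after 14 days of recovery.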

Data set [5] is described as follows: Toxicity in female Sprague-Dawley rat assessed as changes in neuropsychic symptoms at 50 to 450 mg/kg/day, po administered for 4 weeks followed by 2 week recovery period measured during last 24 hrs of recovery period. It counts as organism-based. The settings on record: in vivo, 672 h, dose 50-450 mg/kg/day. An outline of the steps:
as §2

Data set [6] is described as follows: Toxicity in male Sprague-Dawley rat assessed as ophthalmic changes at 50 to 450 mg/kg/day, po administered for 4 weeks followed by 2 week recovery period measured within 7 days of post recover period. In kind it is organism-based. The settings on record: in vivo, 672 h, dose 50-450 mg/kg/day.
Data set [7] in a line: Toxicity in male Sprague-Dawley rat assessed as ophthalmic changes at 50 to 450 mg/kg/day, po administered for 4 weeks measured post last dose. The settings on record: in vivo, 672 h, dose 50-450 mg/kg/day. It counts as organism-based.
A short description of data set [8]: Toxicity in male Sprague-Dawley rat assessed as histopathological changes in bone marrow at 450 mg/kg/day, po administered for 4 weeks measured post last dose. The note with it: in vivo, 672 h. In kind it is organism-based.
Data set [9] can be described thus: Toxicity in female Sprague-Dawley rat assessed as change in red blood cell count at 50 mg/kg/day, po administered for 4 weeks followed by 2 week recovery period (Rvb =7.32 +/- 0.20 10^12/L). In kind it is organism-based. The note with it: in vivo, 672 h.
Data set [10] can be described thus: Toxicity in female Sprague-Dawley rat assessed as change in mean corpuscular volume at 50 mg/kg/day, po administered for 4 weeks followed by 2 week recovery period (Rvb =56.1 +/- 0.8 fL). In kind it is organism-based. The settings on record: in vivo, 672 h.
The nature of data set [11]: Toxicity in male Sprague-Dawley rat assessed as change in mean corpuscular hemoglobin at 50 mg/kg/day, po administered for 4 weeks followed by 2 week recovery period (Rvb =18.3 +/- 0.4 pg). In kind it is organism-based. The settings on record: in vivo, 672 h.
The nature of data set [12]: Toxicity in male Sprague-Dawley rat assessed as change in white blood cell count at 150 mg/kg/day, po administered for 4 weeks followed by 2 week recovery period (Rvb =6.12 +/- 1.10 10^9/L). In kind it is organism-based. The note with it: in vivo, 672 h. An outline of the steps: (§3)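 SD rats aged 6-7 weeks, 24 per group (12 female, 12 male): vehicle, 50, 150 or 450 mg/kg/day given orally once daily for 4 weeks, then 2-week recovery. 8 per sex per group dissected after the last dose and 4 per sex after 14-day recovery. Hematology included WBC count, reported as mean ± SD (n = 12), compared with vehicle.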

Data set [13] in a line: Toxicity in female Sprague-Dawley rat assessed as change in platelet count at 150 mg/kg/day, po administered for 4 weeks followed by 2 week recovery period (Rvb =1051 +/- 122 10^9/L). It counts as organism-based. The settings on record: in vivo, 672 h.
Data set [14] is described as follows: Toxicity in female Sprague-Dawley rat assessed as change in mean corpuscular volume at 150 mg/kg/day, po administered for 4 weeks followed by 2 week recovery period (Rvb =56.1 +/- 0.8 fL). The note with it: in vivo, 672 h. In kind it is organism-based.
Data set [15] can be described thus: Toxicity in male Sprague-Dawley rat assessed as change in reticulocyte level at 150 mg/kg/day, po administered for 4 weeks followed by 2 week recovery period (Rvb =2.48 +/- 0.34 %). The note with it: in vivo, 672 h. It counts as organism-based.
Data set [16] is described as follows: Toxicity in female Sprague-Dawley rat assessed as change in white blood cell count at 450 mg/kg/day, po administered for 4 weeks followed by 2 week recovery period (Rvb =3.61 +/- 0.75 10^9/L). The settings on record: in vivo, 672 h. In kind it is organism-based.
Data set [17] is described as follows: Toxicity in male Sprague-Dawley rat assessed as change in white blood cell count at 450 mg/kg/day, po administered for 4 weeks followed by 2 week recovery period (Rvb =6.12 +/- 1.10 10^9/L). It counts as organism-based. The note with it: in vivo, 672 h. An outline of the steps:
as §3

The nature of data set [18]: Toxicity in male Sprague-Dawley rat assessed as change in platelet count at 450 mg/kg/day, po administered for 4 weeks followed by 2 week recovery period (Rvb =1077 +/- 117 10^9/L). In kind it is organism-based. The note with it: in vivo, 672 h.
The nature of data set [19]: Toxicity in female Sprague-Dawley rat assessed as change in hematocrit level at 450 mg/kg/day, po administered for 4 weeks followed by 2 week recovery period (Rvb =41.1 +/- 1.4 %). In kind it is organism-based. The settings on record: in vivo, 672 h.

Structures are written as SMILES.

Consider `CC(=O)NC[C@@H]1OC(=O)N2c3cc(F)c(N4CC[S+]([O-])CC4)cc3OC[C@@H]12`, for which the Activity result in data set [1] and in [2] was “Non-Toxic” in each case.
With `CC(=O)NC[C@@H]1OC(=O)N2c3cc(F)c(N4CCSCC4)cc3OC[C@@H]12`, the Activity entry in data set [3], in [4], in data set [5], in data set [6], in data set [7] and in data set [8] was “Non-Toxic” in each case. The Activity in data set [9] is 6.85 10^12/L; in data set [10], 56.5 fL; in data set [11] it was 18.7 pg; in [12], 6.11 10^9/L; in data set [13], 787 10^9/L; in [14] it was 56.6 fL. The Activity in data set [15] was 3.15%; in data set [16], 2.82 10^9/L; in data set [17], 5.06 10^9/L; in data set [18], 1038 10^9/L; in [19] it was 36.9%.
